From PubChem BioAssay
In the library only some 4.7% were active in any assay of this set; here they are far more common.
MT1-MMP act inh = blocks activation of human MT1-MMP; P50281; HT1080 RFP-PRO-GFP cells, GFP/RFP ratio fluorescence, overnight; percent of plate control window, DMSO zero; GFP/RFP ratio change, % at 20 µM; 360,000 tested, 0.061% active; AID 651647;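 active = GFP/RFP ratio change of at least 30% with cell ATP level not reduced by more than half and red fluorescence within 50% of control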
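Assay system: HT1080 cells carrying an RFP-PRO-GFP reporter | Dosing: Single dose of 20 µM compound, 1% DMSO final | Incubation: Cells overnight before dosing, compound overnight, 37 °C, 5% CO2 | Evaluation: GFP/RFP fluorescence ratio | Control set: DMSO and RFP-L50D-GFP cell wells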
GRIN3A LBD mod = NR3A (human) ligand-binding domain modulation; NR3A LBD differential scanning fluorimetry, Tm shift; 0% = protein alone, 100% = glycine-bound protein; Tm shift relative to glycine control, % at 25 µM; 340,000 tested, 2.5% active; AID 1259313;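 active = melting temperature shift of at least 10% of the positive control shift, at one fixed dose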
SKN-1 inh = C. elegans SKN-1 inhibition | inhibition, % at 21.8 µM | C. elegans VP596 Pgst-4::GFP/RFP ratio, acrylamide-induced, 24 h | 360,000 tested, 0.49% active | AID 624304;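 active = interference check ratio from 0.5 to 1.5 plus GFP to RFP signal ratio inhibition reaching or exceeding a fixed threshold, cut at about 30% in these data, passing the limit was not always enough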
ADAM10 inh = inhibitors of human ADAM10 | AID 720582 | inhibition, % at 7 µM | recombinant ADAM10, EDANS/DABCYL FRET peptide cleavage, 3 h | 370,000 tested, 0.62% active | O14672;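 active = inhibition above a per-campaign cutoff equal to the mean of compounds falling between control-based bounds plus 3 SD, cut at about 20% in these data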
Target sequence (O14672 214-748 limits assumed): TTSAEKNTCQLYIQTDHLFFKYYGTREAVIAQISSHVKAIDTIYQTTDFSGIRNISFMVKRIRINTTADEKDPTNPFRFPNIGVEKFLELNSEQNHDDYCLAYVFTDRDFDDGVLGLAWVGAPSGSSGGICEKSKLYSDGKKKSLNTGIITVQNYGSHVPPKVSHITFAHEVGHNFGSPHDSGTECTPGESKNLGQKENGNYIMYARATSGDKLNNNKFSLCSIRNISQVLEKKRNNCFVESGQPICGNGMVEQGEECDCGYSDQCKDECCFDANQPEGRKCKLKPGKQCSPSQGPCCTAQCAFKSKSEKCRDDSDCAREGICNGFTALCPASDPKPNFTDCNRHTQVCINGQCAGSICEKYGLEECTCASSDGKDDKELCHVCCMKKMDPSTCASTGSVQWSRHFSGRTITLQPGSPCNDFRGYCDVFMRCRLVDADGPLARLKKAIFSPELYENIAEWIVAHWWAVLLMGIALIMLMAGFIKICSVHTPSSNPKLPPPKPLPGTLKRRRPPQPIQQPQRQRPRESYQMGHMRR
ADAM17 inh = ADAM17 inhibition, QFRET primary screen | P78536 | AID 720648 | inhibition, % at 6.95 µM | recombinant ADAM17, EDANS/DABCYL FRET peptide cleavage | 370,000 tested, 0.83% active;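 active = inhibition above the mean of compounds lying between control limits plus 3 SD, set per campaign, cut at about 8.5% in these data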
MPTP inh = inhibitors of mitochondrial permeability transition pore; isolated mouse mitochondria, Ca2+ swelling absorbance, 30 min; inhibition, % at 10 µM; 360,000 tested, 1.4% active; AID 602449;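 active = inhibition of 50% or more, scaled per plate between neutral and stimulator controls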
ADAM10 ctr = inhibits human ADAM10 in ADAM17 exosite counter-screen; inhibition, % at 6.95 µM; 2,900 tested, 47% active; recombinant ADAM10, EDANS/DABCYL FRET peptide cleavage, 3 h; shares compounds with ADAM17 inh;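 active = mean inhibition over the triplicate runs exceeds the activity threshold set in the earlier primary screen, cut at about 20% in these data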
ADAM17 confirm = confirmation of inhibitors of human ADAM17; shares compounds with ADAM17 inh; recombinant ADAM17, EDANS/DABCYL QFRET peptide cleavage; inhibition, % at 6.95 µM; 2,900 tested, 65% active;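 active = mean inhibition across replicates above the hit cutoff set in the primary screen, cut at about 8.5% in these data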
Each line names hits and unclear results; the compound was inactive in the other large screens (follow-up assays come after a bar, where shown); ! = not confirmed by another sample.

O=S(=O)(c1ccccc1)N1CCC(n2cnc3ccccc32)CC1	ADAM17 inh 9.7 | ADAM10 ctr inactive | ADAM17 confirm inactive
CC(C)(C)NC(=O)CC(c1ccccc1)c1ccccc1O (configuration not stated)	none
COc1ccccc1NC(=O)c1c([N+](=O)[O-])c(C(C)(C)C)nn1C	ADAM17 inh 8.6 | ADAM10 ctr inactive | ADAM17 confirm inactive
C/C(=N/NS(=O)(=O)c1ccc(Cl)cc1)c1cccc(O)c1	none
O=C(CSCc1ccc(Cl)cc1)N1CCOCC1	none
CCCOc1ccc(C2/C(=C(\O)c3c(C)[nH]c(C(=O)OC)c3C)C(=O)C(=O)N2CCN(C)C)cc1 (configuration not stated)	ADAM17 inh 9.9 | ADAM10 ctr inactive | ADAM17 confirm inactive
O=C(c1ccncc1)N1N=C(c2ccc(Br)cc2)CC1c1ccccc1O (configuration not stated)	none
C[C@H](CO)N1C[C@H](C)[C@@H](CN(C)C)Oc2c(NC(=O)CCC(F)(F)F)cccc2C1=O	ADAM17 inh 10.0 | ADAM10 ctr inactive | ADAM17 confirm inactive
COc1cccc(/C=N/NC(=O)CN(CCc2ccccc2)S(=O)(=O)c2ccc(NC(C)=O)cc2)c1	ADAM17 inh 11 | ADAM10 ctr 24 | ADAM17 confirm 14
O=C(Nc1ccc(Cl)cc1)N1CCCN(Cc2ccc(F)cc2)C1	ADAM17 inh 10.1 | ADAM10 ctr inactive | ADAM17 confirm 10.7
Cc1cc(C)nc(SCC(=O)N/N=C/C=C/c2ccccc2)n1	none
S=c1[nH]nc(COc2ccc(Cl)cc2)n1C1CCCCC1	ADAM17 inh 11.5 | ADAM10 ctr inactive | ADAM17 confirm inactive
C=CCN=C1NC(c2ccccc2)C(C(=O)OC)=C(C)N1Cc1cccc(C(F)(F)F)c1 (configuration not stated)	none (no result: MT1-MMP act inh, GRIN3A LBD mod, SKN-1 inh, MPTP inh)
O=C(Nc1cccc(-c2csc(-c3ccccc3)n2)c1)c1cccs1	GRIN3A LBD mod 24, ADAM17 inh 9.8 | ADAM10 ctr inactive | ADAM17 confirm 12
O=C(Cc1ccc(F)cc1)Nc1ccc(F)c([N+](=O)[O-])c1	none
N#Cc1c(-c2ccccc2)c(-c2ccccc2)nn(CC(=O)NNC(=O)Nc2ccc(Cl)cc2)c1=O	GRIN3A LBD mod 15.2, ADAM17 inh 14.1 | ADAM10 ctr 23.1 | ADAM17 confirm 19.4
Cc1cc(CSc2ccc(Cl)cc2)ccc1N	ADAM17 inh 9.7 | ADAM10 ctr 21 | ADAM17 confirm inactive
O=C(C1=C[C@H](c2ccc(C(F)(F)F)cc2)C[C@H](OCc2ccc(CO)cc2)O1)N1CCN(Cc2ccc3c(c2)OCO3)CC1	none
CCNC(=S)NNC(=O)CCc1nc2cc(Cl)ccc2n(Cc2ccccc2)c1=O	none
Cc1ccc(C2=NN(S(=O)(=O)c3ccccc3)C(c3ccccc3O)C2)cc1 (configuration not stated)	ADAM17 inh 8.9 | ADAM10 ctr 42 | ADAM17 confirm 23
Cc1c(C(=O)NN2CCOCC2)oc2ccccc12	none
O=C(CNC(=O)/C(=C\c1ccc(Br)cc1)NC(=O)c1ccccc1)OCc1ccccc1	ADAM17 inh 10.1 | ADAM10 ctr 22.4 | ADAM17 confirm inactive
CCN(CC(O)CON=C1c2ccccc2-c2ccccc21)S(=O)(=O)c1ccc(C)cc1 (configuration not stated)	ADAM17 inh 9.4 | ADAM10 ctr 22 | ADAM17 confirm 17
Cc1nnc(NC(=O)c2ccc(C)c(S(=O)(=O)N3CCOCC3)c2)s1	none
O=C(Nc1ccc2nsnc2c1)c1cccs1	none
CCOC(=O)c1c(C)[nH]c(C(=O)OCC(=O)Nc2cc(Cl)ccc2OC)c1C	none
NNc1nnc2c3cc(F)ccc3n(CCc3ccccc3)c2n1	ADAM17 inh 12 | ADAM10 ctr inactive | ADAM17 confirm inactive
O=C(NCc1ccccc1)C(c1ccccc1)N(C(=O)c1csnn1)C1CCCC1 (configuration not stated)	none
O=C(NC1CCCC1)C(c1ccncc1)N(Cc1ccccc1)C(=O)c1ccc(-c2ccccc2)[nH]1 (configuration not stated)	none
COc1cccc(C2/C(=C(/O)c3ccccc3)C(=O)C(=O)N2CCCC(=O)O)c1 (configuration not stated)	none
C=CCNc1cccc(Br)c1	ADAM17 inh 9.1 | ADAM10 ctr inactive | ADAM17 confirm inactive
CC(=O)c1ccc(OCc2cc(C(=O)NC(C)c3cnn(C)c3)no2)cc1 (configuration not stated)	none
Cc1cc(NC(=O)C2CCCCC2C(=O)O)no1 (configuration not stated)	none
COCCN=c1scc(-c2ccco2)n1/N=C/c1ccc(O)c(O)c1O	none
CCOc1ccc(NC(C(=O)Nc2cccc(C(C)=O)c2)c2ccccc2)cc1 (configuration not stated)	none
COC(=O)C1=C(C)N(Cc2ccc(C(F)(F)F)cc2)C(=NCc2ccc3c(c2)OCO3)NC1c1ccccc1 (configuration not stated)	ADAM17 inh 9.6 (no result: MT1-MMP act inh, GRIN3A LBD mod, SKN-1 inh, MPTP inh) | ADAM10 ctr inactive | ADAM17 confirm inactive
COc1cc(C(=O)NNC(=O)COc2ccc(Cl)cc2)ccc1OCC(=O)N1CCOCC1	none
O=S(=O)(c1ccccc1)N(CC(O)Cn1c2ccccc2c2ccccc21)c1ccccc1 (configuration not stated)	ADAM17 inh 14 | ADAM10 ctr inactive | ADAM17 confirm 17
CCC(Oc1ccc2c(=O)c(-c3ccccc3OC)coc2c1)C(=O)OCc1ccccc1 (configuration not stated)	ADAM17 inh 11 | ADAM10 ctr 27 | ADAM17 confirm 12
COC(=O)c1cccc(N(C(=O)CNC(=O)c2ccco2)C(C(=O)NC2CCCC2)c2ccco2)c1 (configuration not stated)	ADAM17 inh 8.8 | ADAM10 ctr inactive | ADAM17 confirm inactive
COC(=O)c1c(C)n(-c2ccc(OC)cc2)c2ccc(O)cc12	ADAM17 inh 12.2 | ADAM10 ctr inactive | ADAM17 confirm 11.5
CCC(C)c1ccc(NC(=S)N2CCN(c3ccccn3)CC2)cc1 (configuration not stated)	none
CCOC(=O)C1=C(C)N(CCO)C(=O)NC1c1ccccc1 (configuration not stated)	none (no result: ADAM10 inh, ADAM17 inh)
CC(=O)N1N=C(c2ccc(Cl)cc2)CC1c1ccc([N+](=O)[O-])cc1 (configuration not stated)	none
COc1cc(NC(=O)c2cc(C)on2)cc(C(=O)Nc2cccc(C(F)(F)F)c2)c1	ADAM17 inh 12! | ADAM10 ctr 34 | ADAM17 confirm 16
